Activity calls are given as the source filed them. The rule behind the calls is not given here.
Legend:
[1] = system: Raji; assay: Induction of apoptosis in human Raji cells assessed as late apoptotic cells at 1 uM after 48 hrs by Annexin V-FITC/propidium iodide staining based flow cytometry (reference value: 0.1%); assay type: functional
In short: (§1)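 RAJI cells exposed to compound or control medium for 12 or 48 h were washed in PBS and resuspended in binding buffer. They were stained with FITC annexin V and PI for 15 min in the dark, and fluorescence was measured by flow cytometry.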

[2] = system: Raji; assay: Cell cycle arrest in human Raji cells assessed as accumulation at S phase after 48 hrs by propidium iodide staining based flow cytometry (reference value: 32.2%); assay type: functional
[3] = system: Raji; assay: Induction of apoptosis in human Raji cells assessed as necrotic cells at 1 uM after 12 hrs by Annexin V-FITC/propidium iodide staining based flow cytometry relative to control; assay type: functional; in short: as §1
[4] = Drug uptake in human Raji cells at 1 uM after 12 to 48 hrs; assay type: ADME, cell-based
[5] = system: Raji; assay: Induction of apoptosis in human Raji cells assessed as necrotic cells at 0.5 uM after 12 hrs by Annexin V-FITC/propidium iodide staining based flow cytometry relative to control; assay type: functional; in short: as §1
[6] = system: Mus musculus; assay: Toxicity in NOD/SCID nude mouse xenografted with human Raji cells assessed as reduction in viscera weight at 15 to 30 mg/kg, ip administered once daily for 2 weeks measured every day during compound dosing; assay type: organism-based; conditions: in vivo, 336 h
In short: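 NOD/SCID mice implanted subcutaneously in the underarm with 5 × 10^6 RAJI cells in 100 μL RPMI 1640 with 10% serum; tumours grown about 1 week, then mice randomized. Body weight recorded daily; organ weights taken at end.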

[7] = system: Raji; assay: Induction of apoptosis in human Raji cells assessed as necrotic cells at 1 uM after 48 hrs by Annexin V-FITC/propidium iodide staining based flow cytometry relative to control; assay type: functional; in short: as §1
[8] = species on record: Homo sapiens; assay: Stabilization of c-Myc G-quadruplex DNA in human Raji cells assessed as decrease in amplification of exon-1 after 12 hrs by RT-PCR method; assay type: cell-based
In short: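 Exon-specific assay: RAJI and CA46 cells exposed to various ligand concentrations for 12 h; total RNA (2 μg) reverse-transcribed with oligo dT18 and M-MLV (42 °C 1 h). c-MYC exon 1 and exon 2, NM23-H2 and β-actin amplified by real-time PCR, products run on 1% agarose; untreated cells as control; three repeats, two-tailed unpaired t test.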

[9] = system: Raji; assay: Effect on NM23-H2 protein expression in human Raji cells up to 4 uM up to 48 hrs by Western blot method; assay type: functional, cell-based
In short: (§2)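 After compound exposure (12 h for cell-cycle and apoptosis markers), RAJI cells were lysed in 1% NP-40 buffer. Protein at 50 μg per lane was run on 3–12% SDS-PAGE and transferred to nitrocellulose. Blots were probed with primary antibodies (GAPDH as loading reference) and detected with an HRP secondary and enhanced chemiluminescence.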

[10] = system: Raji; assay: Induction of apoptosis in human Raji cells assessed as downregulation of CDK4 expression after 12 hrs by Western blot method; assay type: functional, cell-based; in short: as §2
[11] = system: Raji; assay: Antiproliferative activity against human Raji cells after 48 hrs by MTT assay; assay type: functional, cell-based
In short: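 RAJI cells were seeded at 5 × 10^3 cells per well and treated for 48 h, with a DMSO-matched control. MTT at 0.5 mg/mL was added for 4 h at 37 °C, followed by overnight lysis at 37 °C and absorbance at 570 nm. Each assay was done in triplicate. IC50 came from the dose-dependent percentage survival versus the control.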

[12] = system: U-266; assay: Antiproliferative activity against human U266B1 cells after 12 hrs by MTT assay; assay type: functional, cell-based; conditions: U-266, 12 h
In short: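 RAJI, CCRF-CEM and U266B1 cells were seeded at 5 × 10^3 cells per well and exposed to compound for 12 h, with a DMSO vehicle control. MTT at 0.5 mg/mL was added for 4 h at 37 °C, then lysis solution overnight at 37 °C, and A570 was read. Assays were run in triplicate. IC50 was taken from the percentage survival relative to the negative control.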

[13] = system: Raji; assay: Induction of apoptosis in human Raji cells assessed as late apoptotic cells at 0.5 uM after 48 hrs by Annexin V-FITC/propidium iodide staining based flow cytometry (reference value: 0.1%); assay type: functional; in short: as §1
[14] = system: Raji; assay: Antitumor activity against human Raji cells xenografted in NOD/SCID nude mouse assessed as reduction in tumor volume at 30 mg/kg, ip administered once daily for 2 weeks relative to control; assay type: functional
In short: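 NOD/SCID mice were implanted subcutaneously in the underarm with RAJI cells (5 × 10^6 per 100 μL of RPMI 1640 with 10% serum). Tumours reached […] after 1 week, and mice were then randomised. […] Tumour volume was recorded daily and tumour weight at the end.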

[15] = Stabilization of c-Myc Pu27 G-quadruplex DNA (unknown origin) assessed as induction of parallel G-quadruplex formation in absence of K+ ions by CD spectroscopic analysis
In short: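 CD spectra: Pu27 at 5 μM in 10 mM Tris-HCl pH 7.4 without or with 100 mM KCl, annealed 95 °C 5 min, slow-cooled, kept at 4 °C overnight, with ligand. Scanned 230–400 in a 4 mm quartz cuvette, 1 nm bandwidth and step, 0.5 s/point; buffer baseline subtracted.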

[16] = system: Raji; assay: Induction of apoptosis in human Raji cells assessed as late apoptotic cells at 0.5 uM after 12 hrs by Annexin V-FITC/propidium iodide staining based flow cytometry relative to control; assay type: functional; in short: as §1
[17] = Inhibition of NM23-H2 binding to 5'-FAM labeled c-Myc Pu27 G-quadruplex DNA (unknown origin) preincubated for 1 hr followed by NM23-H2 addition by electrophoretic mobility shift assay
In short: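 Annealed labelled Pu27 (1.5 μM) was preincubated with 10 μM agent or 5% DMSO for 1 h at 25 °C. […] Complexes were resolved on 5% native PAGE in 0.5× TBE at 4 °C, 150 V. Inhibition was taken against the no-compound complex band (set as 100%); three runs, Hill-fit IC50.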

[18] = system: Raji; assay: Induction of apoptosis in human Raji cells assessed as early apoptotic cells at 1 uM after 12 hrs by Annexin V-FITC/propidium iodide staining based flow cytometry (reference value: 2.3%); assay type: functional; in short: as §1

CN(C)CCCNc1c2ccccc2nc2c1oc1ccc(OCC3CCN(C)CC3)cc12
Activity [1]: 37%
Activity [2]: 21.4%
Activity [3]: 0%
Drug uptake [4]: Not Active
Activity [5]: 0%
Activity [6]: Non-Toxic
Activity [7]: 0%
Activity [8]: Dose-dependent effect
Activity [9]: inactive
Activity [10]: Dose-dependent effect
IC50 [11]: 4.7 µM
IC50 [12]: 23 µM
Activity [13]: 0.7%
T/C [14]: 26.6%
Activity [15]: Active
Activity [16]: 0.2%
IC50 [17]: 1.56 µM
Activity [18]: 18.9%

From ChEMBL document CHEMBL4011629, “New Disubstituted Quindoline Derivatives Inhibiting Burkitt's Lymphoma Cell Proliferation by Impeding c-MYC Transcription” (J Med Chem, 2017)
